Experimental data: ChEMBL document CHEMBL1629448, “Identification and synthesis of novel inhibitors of acetyl-CoA carboxylase with in vitro and in vivo efficacy on fat oxidation” (J Med Chem, 2010)
Activity calls are given as the source filed them. The calls are words filed in the database; no cut-off is given here.

Columns and labels:
[1] = Tmax in Wistar rat plasma at 10 mg/kg, po; assay type: ADME, organism-based; set-up: dose 10 mg/kg, route oral
How it was run: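 Female Wistar rats given a single oral dose of 10 mg/kg in 10% DMSO. Plasma and liver sampled at eight time points over 24 h, three animals killed per time point. Drug levels measured by LC-MS/MS with an internal standard. […] Values are means ± SD (n = 3).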

[2] = target: T1, Peroxisome proliferator-activated receptor gamma (Homo sapiens) (UniProt P37231); experiment: Inhibition of PPARgamma
T1 sequence (whole entry): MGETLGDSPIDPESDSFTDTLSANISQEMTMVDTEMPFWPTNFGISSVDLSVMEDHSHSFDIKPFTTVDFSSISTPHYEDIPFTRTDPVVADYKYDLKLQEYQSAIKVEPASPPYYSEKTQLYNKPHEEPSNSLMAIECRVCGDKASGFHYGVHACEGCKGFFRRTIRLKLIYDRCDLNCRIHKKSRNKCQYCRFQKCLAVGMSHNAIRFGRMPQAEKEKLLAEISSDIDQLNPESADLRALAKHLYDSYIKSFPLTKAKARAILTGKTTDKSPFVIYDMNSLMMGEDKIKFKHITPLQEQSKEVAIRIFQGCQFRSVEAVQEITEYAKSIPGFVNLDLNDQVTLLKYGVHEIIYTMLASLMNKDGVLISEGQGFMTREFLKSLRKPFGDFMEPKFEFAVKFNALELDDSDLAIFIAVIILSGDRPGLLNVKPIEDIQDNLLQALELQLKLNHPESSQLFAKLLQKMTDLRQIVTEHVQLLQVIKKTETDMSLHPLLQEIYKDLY

[3] = Inhibition of N-terminal His-tagged rat recombinant ACC2 expressed in high five insect cells by ATP consumption assay
[4] = test system: Rattus norvegicus; experiment: Stimulation of fat oxidation in Wistar rat assessed as decrease in respiratory quotient at 50 mg/kg, po administered 2 hrs before lipid load; assay type: functional, organism-based; set-up: dose 50 mg/kg
How it was run: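 Female Wistar rats housed singly in calorimetry cages, acclimated at least 12 h. Dosed orally with 50 mg/kg or vehicle. Two hours later, oral 10 mL/kg 20% Lipofundin MCT (2 g fat/kg) or PBS. O₂ and CO₂ measured every 17 min per cage for 1 min. RQ is CO₂ production/O₂ consumption.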

[5] = target: T2, Peroxisome proliferator-activated receptor alpha (Homo sapiens) (UniProt Q07869); experiment: Inhibition of PPARalpha
T2 sequence (whole entry): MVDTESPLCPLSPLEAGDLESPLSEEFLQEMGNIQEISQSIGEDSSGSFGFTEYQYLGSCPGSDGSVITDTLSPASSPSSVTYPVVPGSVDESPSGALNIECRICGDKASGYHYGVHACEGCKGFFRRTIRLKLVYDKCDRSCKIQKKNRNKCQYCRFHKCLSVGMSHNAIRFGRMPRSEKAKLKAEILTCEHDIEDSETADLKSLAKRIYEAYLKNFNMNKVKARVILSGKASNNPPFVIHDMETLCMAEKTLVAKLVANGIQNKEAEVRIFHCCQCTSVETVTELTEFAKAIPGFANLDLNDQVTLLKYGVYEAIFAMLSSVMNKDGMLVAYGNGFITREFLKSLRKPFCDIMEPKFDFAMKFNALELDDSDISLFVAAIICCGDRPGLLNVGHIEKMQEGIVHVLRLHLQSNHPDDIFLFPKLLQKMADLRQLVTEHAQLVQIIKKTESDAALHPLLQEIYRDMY

Tmax [1]: 2 h | inhibition [2]: inactive | inhibition [5]: inactive
Compound: CC(=O)N[C@@H](C)CCc1ccc(Oc2ccc(OC(C)C)nc2)cc1
IC50 [3]: 400 nM | Activity [4]: Active
